Paper PMC9302689 (British Journal of Clinical Pharmacology, 2022)

System: healthy male subjects
Test: Pharmaco-EEG
Assay type: in vivo, human
Settings: 12-hour post-dose period
In short: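 Continuous EEG was recorded from 21 electrodes placed by the 10–20 system, with mastoid electrodes replacing the earlobe ones. Recordings followed IPEG guidelines, twice pre-dose and at 0.5–10 h post-dose. Power spectra for Fz-Cz and Pz-O derivations were split into bands to give total band power (μV). Values were ln-transformed, analysed by MMRM over 12 h against pooled placebo, and back-transformed.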

## CN1CCC23CCCCC2C1Cc1ccc(C(N)=O)cc13 (stereo not drawn) [ALKS 7119, (9α, 13α)‐17‐methylmorphinan‐3‐carboxamide]
75 mg single oral dose
  Theta-power Pz-Oz, LSM CFB: 0.12 Hz
  Theta-power Pz-Oz, estimate of difference compared to placebo: 0.05 [−0.20, 0.28] P = .69 Hz
100 mg single oral dose
  Alpha-power Fz-Cz, LSM CFB: 0.06 Hz
  Alpha-power Pz-Oz, LSM CFB: 0.12 Hz
  Alpha-power Pz-Oz, estimate of difference compared to placebo: 0.02 [−0.23, 0.28] P = .85 Hz
  Beta-power Fz-Cz, LSM CFB: 0.08 Hz
  Beta-power Fz-Cz, estimate of difference compared to placebo: −0.03 [−0.25, 0.19] P = .77 Hz
  Beta-power Pz-Oz, LSM CFB: 0.25 Hz
  Beta-power Pz-Oz, estimate of difference compared to placebo: 0.12 [−0.07, 0.32] P = .22 Hz
  Delta-power Fz-Cz, LSM CFB: −0.03 Hz
  Delta-power Fz-Cz, estimate of difference compared to placebo: −0.13 [−0.34, 0.08] P = .22 Hz
  Delta-power Pz-Oz, LSM CFB: 0.08 Hz
  Delta-power Pz-Oz, estimate of difference compared to placebo: 0.02 [−0.21, 0.25] P = .89 Hz
  Gamma-power Fz-Cz, LSM CFB: 0.1 Hz
  Gamma-power Fz-Cz, estimate of difference compared to placebo: <−0.01 [−0.20, 0.21] P = .99 Hz
  Gamma-power Pz-Oz, LSM CFB: 0.27 Hz
  Gamma-power Pz-Oz, estimate of difference compared to placebo: 0.06 [−0.19, 0.32] P = .63 Hz
  Theta-power Fz-Cz, LSM CFB: 0.03 Hz
  Theta-power Fz-Cz, estimate of difference compared to placebo: −0.04 [−0.27, 0.19] P = .72 Hz
  Theta-power Pz-Oz, LSM CFB: 0.14 Hz
  Theta-power Pz-Oz, estimate of difference compared to placebo: 0.08 [−0.16, 0.30] P = .56 Hz
125 mg single oral dose
  Alpha-power Fz-Cz, LSM CFB: 0.05 Hz
  Alpha-power Fz-Cz, estimate of difference compared to placebo: −0.17 [−1.24,‐.89] P = .75 Hz
  Alpha-power Pz-Oz, LSM CFB: 0.11 Hz
  Alpha-power Pz-Oz, estimate of difference compared to placebo: 0.01 [−0.25, 0.27] P = .93 Hz
  Beta-power Fz-Cz, LSM CFB: 0.12 Hz
  Beta-power Fz-Cz, estimate of difference compared to placebo: 0.01 [−0.21, 0.23] P = .93 Hz
  Beta-power Pz-Oz, LSM CFB: 0.14 Hz
  Beta-power Pz-Oz, estimate of difference compared to placebo: 0.02 [−0.18, 0.22] P = .87 Hz
  Delta-power Fz-Cz, LSM CFB: 0.09 Hz
  Delta-power Fz-Cz, estimate of difference compared to placebo: −0.01 [0.22, 0.20] P = .90 Hz
  Delta-power Pz-Oz, LSM CFB: 0.22 Hz
  Delta-power Pz-Oz, estimate of difference compared to placebo: 0.15 [−0.08, 0.39] P = .19 Hz
  Gamma-power Fz-Cz, LSM CFB: 0.12 Hz
  Gamma-power Fz-Cz, estimate of difference compared to placebo: 0.02 [−0.18, 0.22] P = .85 Hz
  Gamma-power Pz-Oz, LSM CFB: 0.12 Hz
  Gamma-power Pz-Oz, estimate of difference compared to placebo: −0.09 [−0.35, 0.17] P = .49 Hz
  Theta-power Fz-Cz, LSM CFB: 0.1 Hz
  Theta-power Fz-Cz, estimate of difference compared to placebo: 0.03 [−0.20, 0.25] P = .82 Hz
  Theta-power Pz-Oz, LSM CFB: 0.15 Hz
  Theta-power Pz-Oz, estimate of difference compared to placebo: 0.08 [−0.15, 0.31] P = .50 Hz
150 mg single oral dose
  Alpha-power Fz-Cz, LSM CFB: 0.15 Hz
  Alpha-power Pz-Oz, LSM CFB: −0.07 Hz
  Alpha-power Pz-Oz, estimate of difference compared to placebo: −0.17 [−0.43, 0.09] P = .19 Hz
  Beta-power Fz-Cz, LSM CFB: 0.11 Hz
  Beta-power Fz-Cz, estimate of difference compared to placebo: −0.01 [−0.22, 0.22] P = .97 Hz
  Beta-power Pz-Oz, LSM CFB: −0.07 Hz
  Beta-power Pz-Oz, estimate of difference compared to placebo: −0.19 [−0.39, 0.01] P = .06 Hz
  Delta-power Fz-Cz, LSM CFB: −0.08 Hz
  Delta-power Fz-Cz, estimate of difference compared to placebo: −0.19 [−0.41, 0.03] P = .08 Hz
  Delta-power Pz-Oz, LSM CFB: 0.02 Hz
  Delta-power Pz-Oz, estimate of difference compared to placebo: −0.04 [−0.27, 0.19] P = .71 Hz
  Gamma-power Fz-Cz, LSM CFB: 0.14 Hz
  Gamma-power Fz-Cz, estimate of difference compared to placebo: 0.04 [−0.16, 0.24] P = .71 Hz
  Gamma-power Pz-Oz, LSM CFB: 0.09 Hz
  Gamma-power Pz-Oz, estimate of difference compared to placebo: −0.12 [−0.37, 0.14] P = .37 Hz
  Theta-power Fz-Cz, LSM CFB: 0 Hz
  Theta-power Fz-Cz, estimate of difference compared to placebo: −0.07 [−0.31, 0.16] P = .54 Hz
  Theta-power Pz-Oz, LSM CFB: 0 Hz
  Theta-power Pz-Oz, estimate of difference compared to placebo: −0.07 [−0.31, 0.16] P = .53 Hz
175 mg single oral dose
  Alpha-power Fz-Cz, LSM CFB: 0.02 Hz
  Alpha-power Fz-Cz, estimate of difference compared to placebo: −0.15 [−1.19, 0.9] P = .78 Hz
  Alpha-power Pz-Oz, LSM CFB: −0.02 Hz
  Alpha-power Pz-Oz, estimate of difference compared to placebo: −0.12 [−0.37, 0.14] P = .36 Hz
  Beta-power Fz-Cz, LSM CFB: 0.08 Hz
  Beta-power Fz-Cz, estimate of difference compared to placebo: −0.04 [−0.26, 0.18] P = .73 Hz
  Beta-power Pz-Oz, LSM CFB: 0.01 Hz
  Beta-power Pz-Oz, estimate of difference compared to placebo: −0.12 [−0.32, 0.08] P = .24 Hz
  Delta-power Fz-Cz, LSM CFB: 0.09 Hz
  Delta-power Fz-Cz, estimate of difference compared to placebo: −0.01 [−0.23, 0.20] P = .91 Hz
  Delta-power Pz-Oz, LSM CFB: −0.07 Hz
  Delta-power Pz-Oz, estimate of difference compared to placebo: −0.13 [−0.36, 0.11] P = .26 Hz
  Gamma-power Fz-Cz, LSM CFB: 0.16 Hz
  Gamma-power Fz-Cz, estimate of difference compared to placebo: 0.06 [−0.14, 0.26] P = .57 Hz
  Gamma-power Pz-Oz, LSM CFB: 0.03 Hz
  Gamma-power Pz-Oz, estimate of difference compared to placebo: −0.18 [−0.43, 0.08] P = .17 Hz
  Theta-power Fz-Cz, LSM CFB: 0.08 Hz
  Theta-power Pz-Oz, LSM CFB: −0.07 Hz
  Theta-power Pz-Oz, estimate of difference compared to placebo: −0.14 [−0.37, 0.10] P = .25 Hz
200 mg single oral dose
  Alpha-power Fz-Cz, LSM CFB: 0.01 Hz
  Alpha-power Fz-Cz, estimate of difference compared to placebo: −0.28 [−1.39, 0.82] P = .61 Hz
  Alpha-power Pz-Oz, LSM CFB: 0.24 Hz
  Alpha-power Pz-Oz, estimate of difference compared to placebo: 0.14 [−0.11, 0.40] P = .27 Hz
  Beta-power Fz-Cz, LSM CFB: 0.07 Hz
  Beta-power Fz-Cz, estimate of difference compared to placebo: −0.05 [−0.27, 0.17] P = .67 Hz
  Beta-power Pz-Oz, LSM CFB: 0.2 Hz
  Beta-power Pz-Oz, estimate of difference compared to placebo: 0.07 [−0.12, 0.27] P = .46 Hz
  Delta-power Fz-Cz, LSM CFB: 0.02 Hz
  Delta-power Fz-Cz, estimate of difference compared to placebo: −0.08 [−0.29, 0.13] P = .45 Hz
  Delta-power Pz-Oz, LSM CFB: 0.26 Hz
  Delta-power Pz-Oz, estimate of difference compared to placebo: 0.20 [−0.04, 0.43] P = .10 Hz
  Gamma-power Fz-Cz, LSM CFB: 0.21 Hz
  Gamma-power Fz-Cz, estimate of difference compared to placebo: 0.11 [−0.09, 0.31] P = .29 Hz
  Gamma-power Pz-Oz, LSM CFB: 0.31 Hz
  Gamma-power Pz-Oz, estimate of difference compared to placebo: 0.11 [−0.15, 0.36] P = .40 Hz
  Theta-power Fz-Cz, LSM CFB: 0.07 Hz
  Theta-power Pz-Oz, LSM CFB: 0.25 Hz
  Theta-power Pz-Oz, estimate of difference compared to placebo: 0.18 [−0.05, 0.41] P = .13 Hz
